Results from different studies.
Compare with care: the assays were run in different laboratories.
Target: Serine/threonine-protein kinase MRCK alpha (CDC42BPA, Homo sapiens, UniProt Q5VT25)

| SMILES | test | setting | endpoint | value |
| --- | --- | --- | --- | --- |
| Cc1sc(C(=O)NC2COC2)cc1-n1cc(NC(=O)Nc2c(F)cccc2Cl)cn1 | enzyme activity, inhibitor | 10 µM | remaining activity | 104% |
| CC(C)(O)[C@H]1CC[C@H](Nc2ccc3ncc(-c4cccc(C(F)(F)F)c4)n3n2)CC1 | enzyme activity, inhibitor | 1 µM | remaining activity | 95.8% |
| Cc1cnc(NC2CCOCC2)nc1-n1cnc(C(=O)NC(CN)c2cc(F)cc(Cl)c2)c1 (stereo not drawn) | enzyme activity, inhibitor, radiometric | 1 µM | remaining activity | 64% |
| CNCc1ccccc1-c1csc([C@@H](C)Nc2nc(C)nc3cc(OC)c(OC)cc23)c1 | cell-free assay, competition with immobilised ligand | 1 µM | remaining binding | 67% |
| CCCOc1ccc(OC)c(F)c1C(=O)c1ccc(C(=O)N[C@@H]2CNC[C@H]2NC(=O)c2ccc3[nH]ncc3c2)cc1 | enzyme activity, inhibitor | 0.75 µM | remaining activity | 20% |
| CNC(=O)c1cc(Oc2ccc(NC(=O)Nc3ccc(Cl)c(C(F)(F)F)c3)cc2)ccn1 | enzyme activity, inhibitor | 10 µM | inhibition | 2% |
| CSc1cccnc1N1CCN(Cc2nc3ccccc3[nH]2)CC1 | cell-free assay, competition with immobilised ligand | 1 µM | remaining binding | 100% |
| COc1cc2ncnc(Nc3ccc(Oc4ccccc4)cc3C)c2cc1OC | enzyme activity, inhibitor | 1 µM | inhibition | 6% |
| CC(C)(O)c1cncc(-c2nc3ccc(F)cc3n2C2CC2)c1 | cell-free assay, competition with immobilised ligand | 1 µM | remaining binding | 100% |
| Cc1ccc(Nc2nccc(N(C)c3ccc4c(C)n(C)nc4c3)n2)cc1S(N)(=O)=O | enzyme activity, inhibitor | 10 µM | inhibition | 1% |
| CC(C)(C)c1nc2c(s1)c1nc(N)ncc1c1ccc(NS(=O)(=O)c3c(F)cccc3F)c(F)c12 | enzyme activity, inhibitor, radiometric | 1 µM | remaining activity | 82% |
| Nc1cnc(N2CCc3cc(S(=O)(=O)Nc4c(F)cc(Cl)cc4F)cc(N4CCCC4=O)c32)nc1 | cell-free assay, competition with immobilised ligand | 1 µM | remaining binding | 100% |
| CCN(CC)c1ccc(C2=NNC(=O)CC2C)cc1[N+](=O)[O-] (stereo not drawn) | enzyme activity, inhibitor | 10 µM | remaining activity | 78% |
| COc1ccc2cc(OCC3(C(=O)O)CN(C(=O)c4ccc(F)cc4)C3)ccc2c1 | cell-free assay, competition with immobilised ligand | 1 µM | remaining binding | 100% |
| O=C1Nc2ccc(Cl)cc2C1=Cc1cc(Cl)c(O)c(Cl)c1 | cell-free assay | 0.5 µM | remaining signal | 96.1% |
